High-throughput results: PubChem BioAssay, Broad Institute
Only some compounds are listed: those with a hit (about 2.4% of all), similar ones and a draw of the others.
Ecoli rRNA inh: reduced GFP signal of wild-type E. coli, primary screen, bacterial rRNA inhibitor project, GFP/RFP fluorescence, OD600, single point; E. coli WT GFP vs humanized-ribosome RFP mutants, 24 h; hits give low values; DMSO median 0, no signal -100; GFP signal change (wild-type ribosome), % (no concentration beside the values); 1.6% of 350,000 active;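 active = significant combined selectivity score with lowered wild-type GFP, culture density cut under 30%, mutant RFP and density less affected; inactive = any of these conditions unmet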
S100A4 MyoIIA: inhibitors of S100A4-myosin IIA peptide binding, primary screen, biochemical, fluorescence polarization, TAMRA-MyoIIA peptide | Protein S100-A4 (Homo sapiens), P26447 | 0.14% of 360,000 active | inhibition, % at 10.7 µM | AID 652163, 2013;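 active = mean inhibition of at least 70% across replicates, with every replicate also reaching that level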
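Compound dosing: one dose per compound; test system: human S100A4 monomer with TAMRA-labelled myosin IIA peptide; probe or stimulus: TAMRA-labelled myosin IIA heavy-chain peptide probe, 5 nM; medium: HEPES buffer with Ca2+, pH 7.2; schedule: 5 min incubation before reading; benchmarks: neutral control DMSO, positive control TFP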
PGC1a acetyl inh: inhibitors of PGC1a acetylation signal, primary screen, cell-based, U2OS, AlphaScreen, inhibitor mode | AlphaScreen anti-acetyl-lysine; with virally co-expressed GCN5 acetyltransferase | inhibition, % at 15.6 µM | 0.17% of 350,000 active | AID 651687, 2012;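 active = every replicate shows inhibition of at least 40%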;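 note: 0% = neutral control wells and 100% = positive control wells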
ARNT-TACC3 inh: disruptors of ARNT/TACC3 protein interaction, primary screen, biochemical, AlphaScreen, single concentration | AlphaScreen His-ARNT PAS-B/GST-TACC3 binding, luminescence; TACC3 fragment carries E629A point mutation | inhibition, % at 9.99 µM | 0.66% of 390,000 active;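 active = mean inhibition of replicates at least 50% and at least half of replicates each reaching 50%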;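 note: 0% = complete ARNT plus TACC3 wells and 100% = ARNT alone without TACC3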
ERAP1 HTS inh: human ERAP1 aminopeptidase inhibitors, primary screen, biochemical, single point, plate reader; Endoplasmic reticulum aminopeptidase 1 (Homo sapiens), Q9NZ08; recombinant ERAP1, Leu-AMC fluorescence, 60 min; inhibition, % at 10.7 µM; 0.15% of 340,000 active; AID 652197, 2013;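 active = mean replicate inhibition of at least 30%, or all replicates individually reaching that 30% level; inactive = mean below 30% and not every replicate reaching it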;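 note: 0% = neutral control wells and 100% = L-leucinethiol positive control wells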
Target sequence (Q9NZ08 whole entry, looked up): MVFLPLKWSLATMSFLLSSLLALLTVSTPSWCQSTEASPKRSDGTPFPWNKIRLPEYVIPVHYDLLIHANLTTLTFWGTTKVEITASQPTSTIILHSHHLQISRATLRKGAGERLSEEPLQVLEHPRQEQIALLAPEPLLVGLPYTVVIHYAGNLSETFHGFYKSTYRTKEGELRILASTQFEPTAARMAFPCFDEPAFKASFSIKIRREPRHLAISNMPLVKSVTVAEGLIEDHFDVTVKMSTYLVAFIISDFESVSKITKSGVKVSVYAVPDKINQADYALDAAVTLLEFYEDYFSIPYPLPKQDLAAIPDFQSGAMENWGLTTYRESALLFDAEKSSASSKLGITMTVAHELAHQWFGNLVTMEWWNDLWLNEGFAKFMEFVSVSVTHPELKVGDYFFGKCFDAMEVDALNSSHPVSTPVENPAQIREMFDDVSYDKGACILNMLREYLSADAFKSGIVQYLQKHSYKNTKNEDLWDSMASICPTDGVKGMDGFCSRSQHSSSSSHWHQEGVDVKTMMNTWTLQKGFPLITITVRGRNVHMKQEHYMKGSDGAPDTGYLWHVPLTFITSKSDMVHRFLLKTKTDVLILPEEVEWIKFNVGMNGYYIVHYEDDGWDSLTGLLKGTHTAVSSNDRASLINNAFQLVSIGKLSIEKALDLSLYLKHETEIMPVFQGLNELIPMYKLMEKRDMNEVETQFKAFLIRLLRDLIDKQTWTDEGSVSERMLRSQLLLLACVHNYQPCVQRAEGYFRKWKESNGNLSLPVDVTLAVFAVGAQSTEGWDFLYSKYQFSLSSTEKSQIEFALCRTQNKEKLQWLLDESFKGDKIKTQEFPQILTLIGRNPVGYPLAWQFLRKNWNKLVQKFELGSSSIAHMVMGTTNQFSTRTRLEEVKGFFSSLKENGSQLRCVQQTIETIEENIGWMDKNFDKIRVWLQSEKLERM
Casp6 inh: human caspase-6 inhibitors, primary screen, biochemical, VEID-R110 fluorescence, single point, set 2; 0.53% of 350,000 active; P55212; inhibition, % at 12.5 µM; purified caspase-6, Z-VEID-R110 cleavage fluorescence;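 active = mean inhibition across replicates at least about 35%, with every replicate also reaching that limit, limit read from the data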;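 note: 0% = median of neutral control wells and 100% = no fluorescence left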
AlphaScreen ctr: AlphaScreen signal interference compounds, dose response, artefact control for ARNT-TACC3 interaction inhibitor project, biochemical, luminescence, cherry-pick. 50% of 1,200 active. His-ARNT PASB-GST AlphaScreen artifact counter-screen. shares compounds with ARNT-TACC3 inh. AC50, µM (top dose mostly 68 µM), inactives show at the top dose activity change, negative = signal decrease;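 active = every separate test run was called active for a drop in luminescence, with AC50 within twice the top valid dose, actives reach about 71 µM in these data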
Numbers without * were called inactive; / = not tested or not shown; ! = a repeat was not active; [ ] = remark or other dose.

SMILES	Ecoli rRNA inh	S100A4 MyoIIA	PGC1a acetyl inh	ARNT-TACC3 inh	ERAP1 HTS inh	Casp6 inh	AlphaScreen ctr
CCN1CCN(c2ccc(NC(=O)c3cccc(S(=O)(=O)N4CCCC4)c3)cc2)CC1	6	10	-1	56*	1	-8	-4%
O=C(NC1CCCC1)[C@@H]1[C@@H](CO)[C@@H]2Cn3c(cccc3=O)[C@H]1N2CC1CCCC1	-2	2	/	3	-2	2	/
O=[N+]([O-])c1cccc(-c2nc(NCc3ccccc3)c3ccccc3n2)c1	/	/	/	-4	/	/	/
CS(=O)(=O)c1ccccc1-c1nnc(NC(=O)c2ccc3ncsc3c2)o1	-13	-2	27	50*	7	19	-38%
C[C@H]1CCCCO[C@@H](CN(C)CC2CC2)[C@@H](C)CN([C@@H](C)CO)C(=O)c2cc(NC(=O)Nc3ccc(F)cc3)ccc2O1	4	/	18	/	/	/	/
CN(C)CCNc1ccc2ncn3c4ccc(O)cc4c(=O)c1c23	/	3	/	58*	33*	25	-30%
O=C(Nc1nnc(C2=COCCO2)o1)c1cccc(C(F)(F)F)c1	-54	2	/	41	-2	5	/
O=C(C[C@H]1CC[C@@H]2NC[C@H](O)COC[C@H]2O1)Nc1nccs1	3	/	0	-8	/	/	/
O=C(Nc1ccc2c(c1)[C@@H]1C[C@H](CC(=O)N3CCc4ccccc4C3)O[C@@H](CO)[C@@H]1O2)c1ccc2c(c1)OCO2	-14	-37	-1	51*	0	2	49µM*
Nc1ccc(C(=O)Nc2ccc3c(O)cc(S(=O)(=O)O)cc3c2)cc1	5	-21	-6	69*	10	84*	-34%
CC(C)COc1ccc(C(=O)OCCN2CCOCC2)cc1	/	/	9	-6	/	/	/
COc1cccc(CN2CCC3(CC2)CN(C(=O)C2CC2)[C@H](CO)c2[nH]c4cc(OC)ccc4c23)c1	2	-6	12	/	1	/	/
NS(=O)(=O)c1ccc(CCNC(=O)COC(=O)c2ccc([N+](=O)[O-])o2)cc1	-13	33	1	71*	-3	16	-10%
COC(=O)[C@H](Cc1ccccc1)NC(=O)N1CCCCCC1	3	-4	4	4	0	-5	/
Cc1ccc(CNC(=O)c2cc(-c3ccccc3)on2)cc1	/	/	/	/	/	/	2%[38 µM]
O=C(NCC[C@H]1CC[C@@H](NS(=O)(=O)c2ccc(Cl)cc2)[C@H](CO)O1)c1ccccc1F	2	-4	-3	/	-2	-1	/
COc1ccc(NC(=O)Nc2ccc3c(c2)C(=O)N([C@@H](C)CO)C[C@H](C)[C@@H](CN(C)C(=O)C2CCCCC2)OCCCC[C@H](C)O3)cc1	-3	-4	5	-29	1	-2	/
FC(F)(F)CN1CC2C(c3ccc(Br)cc3)C(C1)N2CC(F)(F)F (stereo not drawn)	-2	/	/	/	/	/	/
c1ccc(-c2nnc(-c3ccccn3)nc2N2CCN(c3ccncc3)CC2)cc1	/	/	/	/	/	/	2.1µM*
O=C(Nc1nc(-c2ccccc2)cs1)c1cc(-c2ccccc2)on1	/	/	/	/	/	/	-2%[38 µM]
O=C(COC(=O)c1ccc([N+](=O)[O-])o1)NCc1ccccc1	0	-1	/	20*	3	25	-8%
Cc1cc(/C=N/NC(=O)C(=O)NCc2ccccn2)c(C)n1-c1cccc(Br)c1	-17	2	4	/	24	1	/
N#Cc1cccc(-c2ccc3c(c2)[C@H]2[C@H](CCN2S(=O)(=O)c2ccccc2)[C@@H](CO)N3)c1	-15	10	6	11	-2	3	/
CCCNC(=O)[C@@H]1N[C@@H]2c3ccc(C4=CCCCC4)c(=O)n3C[C@@H]2[C@H]1CO	0	-9	/	-2	-1	1	/
c1ccc(-c2csc(Nc3nc(-c4ccccn4)nnc3-c3ccccc3)n2)cc1	/	/	/	/	/	/	2.2µM*
SMILES	Ecoli rRNA inh	S100A4 MyoIIA	PGC1a acetyl inh	ARNT-TACC3 inh	ERAP1 HTS inh	Casp6 inh	AlphaScreen ctr
O=C(Cc1ccccc1)Nc1nnc(-c2ccccc2)o1	16	-2	-10	17	/	-3	/
O=C(C[C@H]1C[C@H]2c3cc(NC(=O)Cc4ccncc4)ccc3O[C@H]2[C@H](CO)O1)NCc1ccc2c(c1)OCO2	-2	-4	7	-4	1	0	/
CC(=O)NC(c1ccc(Cl)cc1Cl)c1ccc2cccnc2c1O (stereo not drawn)	7	-1	/	66*	-4	-3	22µM*
CN1CCN(C(=O)c2cc(-c3ccccc3)on2)CC1	/	/	12	-4	/	/	3%[38 µM]
Nc1nc(-c2ccccc2)c(N=Nc2cccnc2)s1	4	-3	/	-1	-1	-4	/
N#Cc1ccc(-c2ccc(C3[C@@H]4CN(C(=O)Nc5ccc(C(F)(F)F)cc5)C[C@H]3N4)cc2)cc1 (stereo partly drawn)	-60	13	-5	/	0	1	/
O=S(=O)(N[C@H]1CC[C@@H](CCn2cc(-c3ccccn3)nn2)O[C@H]1CO)c1cccc(F)c1	-3	-10	2	88*	-3	-1	39µM*
COc1ccc(-c2cc(NCc3ccccn3)n3ncnc3n2)cc1	/	/	11	52*	/	/	-1%
c1ccc(-c2nnc(-c3ccccn3)nc2NCCCN2CCOCC2)cc1	/	/	/	/	/	/	1.1µM*
COc1cc(OC)c2c(-c3ccccc3)cc(=O)oc2c1C(CCN1CCCCC1)c1ccc(N(C)C)cc1 (stereo not drawn)	/	/	20	44*	/	/	12µM*
CCc1nnc(NS(=O)(=O)c2ccc(N=Cc3c(C)[nH]n(-c4ccc(Cl)cc4)c3=O)cc2)s1	/	/	/	23	/	/	/
COc1ccc2c3c(n(C)c2c1)[C@H](CO)N(C(=O)NC1CCCC1)CC31CN(C(C)=O)C1	3	16	12	/	-3	3	/
O=C(C1CC1)N1CCc2cc(Br)cc(S(=O)(=O)NCc3ccccn3)c21	/	/	10	52*	/	/	5%
COC(=O)c1ccc(/C=C2\SC(=S)N(CCCC(=O)N3CCOCC3)C2=O)cc1	6	-7	1	-1	2	0	/
O=c1cc(N/N=C/c2ccccc2)[nH]c(=O)[nH]1	16	-2	7	20*	/	12	1%
Cc1ccc(NC(=O)c2cnn(-c3ccccc3)c2C)cc1C	1	2	/	-8	6	0	/
CCO/C=C1/C(=O)N(Cc2ccccc2)C(=O)c2ccccc21	17	-1	/	25*	-3	94*	0%
